Rows were chosen to be rich in hits. Some 2.6% of all compounds tested hit in one or more screens of this group.
PolyA inhibitor – yeast polyadenylation inhibition | S. cerevisiae SKY197-pL101 polyadenylation reporter, beta-gal luminescence; efflux-impaired pdr1/pdr3 knockout yeast; score 100 = 6 SD above DMSO | activity score, % at 12 µM | hit rate 0.02% among 300,000 | AID 1875;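 active = lowest replicate activity score at least 50, where 100 means six control SD above control mean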;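 note: yeast exposed to compound for 9 h at 30 °C; higher score means more reporter readthrough which indicates perturbed polyadenylation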
AHR activator – human AHR activation | hit rate 2.5% among 320,000 | activation, % at 5 µM | P35869 | AHR-responsive luciferase reporter cells, luminescence | AID 2796; in the data active = activation above about 47%;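 note: 0% = vehicle wells and 100% = reference agonist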
proCasp7 act – activates human procaspase-7, counter-screen for procaspase-3 activators | P55210 | recombinant procaspase-7, Ac-DEVD-pNA absorbance 405 nm; D23A/D198A/D206A triple mutant, cannot self-cleave; scale: DMSO 0, 5 µM enzyme 100 | activation, % at 8.5 µM | hit rate 0.093% among 330,000 | AID 463210;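 active = percent activation above the screen-wide mean plus 3 SD, cut at about 25% in these data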
Target sequence (P55210 whole entry D23A/D198A/D206A): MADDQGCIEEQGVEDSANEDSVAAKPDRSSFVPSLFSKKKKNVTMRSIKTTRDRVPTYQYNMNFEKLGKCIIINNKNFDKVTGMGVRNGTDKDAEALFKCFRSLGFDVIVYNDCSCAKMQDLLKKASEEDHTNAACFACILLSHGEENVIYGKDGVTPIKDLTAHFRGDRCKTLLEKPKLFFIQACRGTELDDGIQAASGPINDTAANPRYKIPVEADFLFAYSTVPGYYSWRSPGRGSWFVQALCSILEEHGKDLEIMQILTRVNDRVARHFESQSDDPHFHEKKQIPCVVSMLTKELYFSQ
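signal = Epi-absorbance of released pNA at 405 nm, two timepoints | assay system = Uncleavable procaspase-7 mutant enzyme | reagent = Ac-DEVD-pNA substrate, 400 µM as added | times = 1 h enzyme–compound preincubation and 2 h substrate reaction, both 25 °C | benchmarks = low DMSO alone, high DMSO plus 5 µM PC-7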
proCasp3 act – procaspase-3 (human) activation. recombinant procaspase-3 D3A, Ac-DEVD-pNA absorbance 405 nm. activation, % at 8.5 µM. hit rate 0.11% among 330,000. AID 463141;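 active = activation above the mean of all tested compounds plus 3 SD, cut at about 21% in these data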;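 note: 0% = DMSO alone and 100% = DMSO wells spiked with extra 5 µM PC-3 D3A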
Target sequence (P42574 whole entry D9A/D28A/D175A): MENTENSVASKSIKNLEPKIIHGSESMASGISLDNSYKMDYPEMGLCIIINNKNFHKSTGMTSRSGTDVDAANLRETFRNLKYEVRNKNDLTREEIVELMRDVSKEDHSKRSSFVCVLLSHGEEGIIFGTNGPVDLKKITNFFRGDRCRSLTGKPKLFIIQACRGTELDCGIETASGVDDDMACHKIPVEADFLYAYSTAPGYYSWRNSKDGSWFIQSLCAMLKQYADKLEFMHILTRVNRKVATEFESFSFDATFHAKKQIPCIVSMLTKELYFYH
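Test system: Procaspase-3 D3A mutant; medium: Zinc-free HEPES/NaCl buffer with 0.01% Triton X-100 at pH 7.4; reagent: DEVD-pNA substrate; doses: one concentration, 8.5 µM nominal, 0.8% DMSO; times: 1 h preincubation plus 2 h reaction at 25 °C; signal: Epi-absorbance at 405 nm of released p-nitroaniline, 0 and 120 min; replicates: singlicate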
AHR act cf – human AHR activation, confirmation; hit rate 87% among 2,300; activation, % at 9 µM; human cells, AHR-responsive luciferase reporter, luminescence; shares compounds with AHR activator; AID 2845; in the data active = activation above about 49%;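 note: HepG2 hepatoma cells carrying a DRE-driven firefly luciferase reporter; 0% = vehicle wells and 100% = reference agonist wells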
PXR act counter – counter-screen for AHR activators: human PXR activators; activation, % at 11.6 µM; cell-based PXR reporter, luciferase luminescence; shares compounds with AHR activator; hit rate 88% among 2,300; AID 434939; in the data active = activation above about 11%;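 note: human hepatoma DPX-2 cells expressing full-length human PXR; 0% = DMSO and 100% = reference agonist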
Numbers without * were called inactive; ? = inconclusive; / = not tested or not shown.

SMILES	PolyA inhibitor	AHR activator	proCasp7 act	proCasp3 act	AHR act cf	PXR act counter
O=C(/C=C/c1ccccn1)c1cc(Cl)cc(Cl)c1O	-1	83*	1	2	113*	219*
O=C(Nc1ccc(Cl)cn1)c1cc2ccccc2o1	-14	110*	-14	-13	72*	8
CCn1c(SCC(=O)NCC2CCCO2)nc2c([nH]c3ccccc32)c1=O (stereo not given)	-19	80*	-6	6	88*	80*
COc1ccc(C(=O)NCCC(=O)N2CCC3(CC2)NCCc2[nH]cnc23)cc1	4	0	-3	3	/	/
CC(C)CC(=O)NC(=S)Nc1nc(-c2cccc3ccccc23)cs1	0	80*	11	-21	53*	29*
CCCCn1c(N)c(N(CC(C)C)C(=O)CSc2nnc(-c3ccc(Cl)cc3)o2)c(=O)[nH]c1=O	-9	4	-4	-12	/	/
O=C(/C=C\Nc1cccc(F)c1)c1cccs1	0	37	2	0	/	/
COc1ccc(-c2nn(-c3ccccc3)cc2C(=O)N2CCN(S(=O)(=O)c3cccc(F)c3)CC2)cc1	-24	8	-7	11	/	/
Cc1cccn2c(=O)c(C(=O)NC3CC(C)CC(C)(C)C3)c(O)nc12 (stereo not given)	5	4	-1	-3	/	/
O=C(/C=C/Nc1ccc(F)cc1F)c1ccc(Br)cc1	-8	90*	-15	-21	90*	12*
N/C(=N\OC(=O)c1cccc2ccccc12)c1ccc(Br)cc1	-37	96*	6	6	99*	15*
CCOCC(=O)Nc1cccc(-c2nc3cccnc3s2)c1C	0	88*	3	-2	107*	/
COc1ccc(-c2nsc3c(N4CCN(C(=O)c5ccco5)CC4)ncnc23)cc1	-9	16	0	-2	/	/
CCC(C)c1ccc(N(CC(=O)NC(C)(C)C)C(=O)CNC(=O)c2cccs2)cc1 (stereo not given)	10	2	-1	6	/	/
[O-][n+]1onc2c1CCc1nnc(-c3ccccc3)cc1-2	-8	97*	-6	-6	80*	/
Cn1ncc([N+](=O)[O-])c1C(=O)Nc1cccc(Cl)c1	-3	99*	-7	-1	107*	21*
O=c1[nH]c2ccccc2c2nc3ccccn3c12	?	91*	9	-9	117*	19*
COc1cc(NC(=S)Nc2cccc(Cl)c2Cl)c(OC)cc1Cl	-4	26	-14	-18	/	/
COc1ccc(S(=O)(=O)N2CCc3ccccc32)cc1C(=O)N(CC(C)C)C1CCS(=O)(=O)C1 (stereo not given)	11	3	7	-8	/	/
COc1ccc(CCNC(=O)C(=O)NCC2OCCN2S(=O)(=O)c2ccc3c(c2)OCCO3)cc1OC (stereo not given)	-1	-4	3	1	/	/
COc1ccc(-c2sc3ccc(-c4ccc5c(c4)OCO5)cc3c2-c2ccc(OC)nc2)cc1	/	-1	5	1	/	/
O=C(c1cc2cc(F)ccc2[nH]1)N1CCc2ccccc2C1	-10	82*	2	4	110*	46*
Cc1ccccc1CC(=O)N1CC(C)OC(C)C1 (stereo not given)	5	0	9	0	/	/
COc1ccc(OC)c(N(CC(=O)Nc2ccccc2)S(=O)(=O)c2ccccc2)c1	-13	10	0	10	/	/
[O-]/[N+](=C\c1ccccc1)c1ccc(Br)cc1	/	88*	-7	-5	114*	14*
SMILES	PolyA inhibitor	AHR activator	proCasp7 act	proCasp3 act	AHR act cf	PXR act counter
NC(=S)N/N=C/c1ccc(-c2ccccc2)o1	-9	93*	2	-6	32	21*
COc1ccc(Cl)cc1C(=O)Nc1nc(C)cc(C)n1	-15	18	-1	0	/	/
CC(OC(=O)c1cccc(-n2cnnn2)c1)C(=O)NC1(C#N)CCCCC1 (stereo not given)	/	-1	1	5	/	/
COc1ccc(-c2nn(-c3ccccc3)cc2/C=N/O)cc1OC	-22	38	5	4	/	/
Oc1c(Br)cc(C2N=C(c3ccccc3)NO2)cc1Br (stereo not given)	4	94*	5	1	92*	18*
Fc1ccc(Br)cc1/C=N/N1CCN(c2ccccc2)CC1	-4	120*	0	1	117*	18*
O=C(/C=C/c1ccco1)NCc1ccc2c(c1)OCO2	15	1	-1	1	/	/
Cc1c(C)n(C(=O)CN2CCC(C)CC2)c2ccccc12	2	83*	-1	3	53*	15*
CCOc1ccc(NC(=O)c2oc3ccccc3c2NC(=O)CC)cc1	-12	95*	-6	-1	58*	29*
Cc1nc(NC(=O)c2ccco2)sc1-c1csc(Nc2ccc(Cl)cc2Cl)n1	-2	88*	9	12	75*	26*
COc1ccc(C(C#N)N2CCC(c3ccccc3)=N2)cc1 (stereo not given)	6	2	-4	-6	/	/
Cc1ccc2nc(COC(=O)c3cnccn3)cc(=O)n2c1	/	0	6	0	/	/
Cc1cc2occ(CC(=O)N(CC(C)C)c3c(N)n(Cc4ccccc4)c(=O)[nH]c3=O)c2cc1C	-4	5	3	-2	/	/
NNC(=S)NCc1ccco1	-2	5	-10	-8	/	/
O=C(CCn1c(=O)oc2ccccc21)Nc1nc2ccccc2s1	-11	104*	5	2	82*	104*
COc1ccc(/C=N\NC(=O)c2ccccc2F)cc1COc1ccc(F)cc1F	-2	14	-7	1	/	/
CSCCC(N=C(NS(=O)(=O)c1ccccc1)c1ccccc1)C(=O)O (stereo not given)	-18	-1	11	3	/	/
N#Cc1ccc(C(=O)Nc2cc(S(=O)(=O)Nc3ccc(Cl)cc3)ccc2N2CCCCC2)cc1	-4	105*	-15	-4	58*	119*
CC(=O)Nc1ccc2c(c1)C(=O)c1ccccc1C2=O	-20	152*	-2	-1	121*	35*
O=C(Nc1nccs1)c1csc2c1CCCC2	-27	84*	3	-3	121*	25*
CCc1cccc(OCC(=O)Nc2ccccc2N2CCCC2)c1	-4	10	2	-2	/	/
Cc1ccc(-n2nc3c(=O)n(CCCC(=O)NCc4ccco4)nc(C)c3c2C)cc1	-14	-1	-10	2	/	/
Cn1c(/C=C/c2cccc([N+](=O)[O-])c2)nc2ccccc2c1=O	-23	93*	13	7	0	12*
N#CCC1c2ccccc2CCN1C(=O)Nc1ccc(C(F)(F)F)cc1 (stereo not given)	-8	103*	4	0	100*	181*
Cc1ccc(NC(=O)/C(C#N)=C/c2ccsc2)c(C)c1	-32	5	-3	-1	/	/
Cn1ncc(Cl)c1C(=O)Nc1ccc(Cl)cn1	-5	143*	-5	1	129*	29*
CC(=O)Nc1nc(-c2ccccc2)ns1	3	9	16	-4	/	/

Screening results from PubChem.
